According to ChEMBL document CHEMBL5107936, “Anti-amyloidogenic indolizino[3,2-c]quinolines as imaging probes differentiating dense-core, diffuse, and coronal plaques of amyloid-β” (RSC Med Chem, 2021):

Experiments:
HT-22 = assay: Cytotoxicity against mouse HT-22 cells assessed as reduction in cell viability incubated for 18 hrs by MTT assay; assay type: toxicity, cell-based; conditions: ht-22, 18 h
[1] = target: Amyloid-beta precursor protein (Homo sapiens) (UniProt P05067); assay: Inhibition of Amyloid beta (1 to 42 ) (unknown origin) aggregation assessed as fibrilization amyloid beta by measuring beta sheets at 1 to 50 uM incubated for 3 days by Thioflavin T based fluorescence assay; conditions: dose 1-50 µM, time 3.0 day
Amyloid-beta precursor protein (Homo sapiens), sequence (P05067 whole entry): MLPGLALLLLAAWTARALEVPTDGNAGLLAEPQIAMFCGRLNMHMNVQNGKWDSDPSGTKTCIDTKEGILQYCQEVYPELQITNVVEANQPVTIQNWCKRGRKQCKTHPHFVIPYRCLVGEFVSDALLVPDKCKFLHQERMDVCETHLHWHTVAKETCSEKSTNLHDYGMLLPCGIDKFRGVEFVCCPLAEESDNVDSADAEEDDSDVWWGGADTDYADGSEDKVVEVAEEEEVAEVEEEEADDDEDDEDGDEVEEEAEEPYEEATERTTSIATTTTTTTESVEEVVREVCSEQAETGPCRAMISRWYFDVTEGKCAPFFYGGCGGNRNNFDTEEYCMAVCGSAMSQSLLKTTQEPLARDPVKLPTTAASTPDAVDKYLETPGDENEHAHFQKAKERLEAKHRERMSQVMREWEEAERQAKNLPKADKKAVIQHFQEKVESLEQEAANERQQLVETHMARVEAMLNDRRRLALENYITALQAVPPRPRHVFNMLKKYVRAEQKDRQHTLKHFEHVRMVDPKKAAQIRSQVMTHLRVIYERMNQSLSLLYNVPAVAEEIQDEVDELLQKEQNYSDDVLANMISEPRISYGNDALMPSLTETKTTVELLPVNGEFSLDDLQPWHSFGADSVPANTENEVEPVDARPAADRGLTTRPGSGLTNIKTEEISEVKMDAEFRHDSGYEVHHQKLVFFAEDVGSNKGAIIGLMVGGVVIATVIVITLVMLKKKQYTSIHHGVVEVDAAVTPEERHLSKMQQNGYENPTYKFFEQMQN

[2] = target: Amyloid-beta precursor protein (Homo sapiens) (UniProt P05067); assay: Inhibition of Amyloid beta (1 to 42 ) (unknown origin) disaggregation assessed as reduction in mature fibril at 50 uM preincubated with amyloid beta followed by compound addition and measured after 3 days by Thioflavin T based fluorescence assay; conditions: time 3.0 day
[3] = target: Amyloid-beta precursor protein (Homo sapiens) (UniProt P05067); assay: Inhibition of Amyloid beta (1 to 42 ) (unknown origin) aggregation at 0.5 to 50 uM incubated for 3 days followed by incandescent lamp irradiation by photo-induced cross-linking of unmodified proteins method; conditions: dose 0.5-50 µM, time 3.0 day
Outline: (§1)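 Cross-linked Aβ products resolved on gels, imaged by fluorescence scanning and by silver staining. Band area quantified by densitometry and normalized to the 3-day aggregates, set as 100%.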

[4] = target: Amyloid-beta precursor protein (Homo sapiens) (UniProt P05067); assay: Inhibition of Amyloid beta (1 to 42 ) (unknown origin) disaggregation assessed as reduction in aggregation by measuring monomer band intensity at 0.5 to 50 uM incubated for 3 days followed by incandescent lamp irradiation by photo-induced cross-linking of unmodified proteins method; conditions: dose 0.5-50 µM, time 3.0 day; outline: as §1

SMILES: COc1ccc(-c2nc3ccccc3c3cc4ccccn4c23)cc1OC
- Activity (HT-22): Toxic

SMILES: COc1ccc(-c2nc3ccccc3c3cc4ccc(Br)cn4c23)cc1OC
- Activity (HT-22): Toxic
- inhibition [1]: > 30%
- inhibition [2]: 40%
- inhibition [3]: 20%

SMILES: COc1cc(OC)cc(-c2ccc3cc4c5ccccc5nc(-c5cccc6ccccc56)c4n3c2)c1
- Activity (HT-22): Toxic
- inhibition [1]: > 30%

SMILES: Cc1cccn2c1cc1c3ccccc3nc(-c3cccc(F)c3)c12
- Activity (HT-22): Toxic

SMILES: CN(C)c1ccc(-c2nc3ccccc3c3cc4ccccn4c23)cc1
- Activity (HT-22): Toxic
- inhibition [1]: > 30%
- inhibition [2]: > 60%
- inhibition [3]: 20%
- inhibition [4]: 10%

SMILES: Brc1ccc(C2Nc3ccccc3-c3cc4ccccn4c32)cc1 (stereo unspecified)
- Activity (HT-22): Toxic

SMILES: c1ccc(-c2nc3ccccc3c3cc4ccccn4c23)cc1
- Activity (HT-22): Toxic

SMILES: Brc1ccc(-c2nc3ccccc3c3cc4ccccn4c23)cc1
- Activity (HT-22): Toxic

SMILES: Cc1cccn2c1cc1c3ccccc3nc(-c3cccc4ccccc34)c12
- Activity (HT-22): Toxic

SMILES: COc1ccc(-c2nc3ccccc3c3c(-c4ccc(F)cc4)c4ccccn4c23)cc1
- Activity (HT-22): Toxic

SMILES: c1ccc(-c2nc3ccccc3c3cc4ccccn4c23)nc1
- Activity (HT-22): Toxic

SMILES: COc1ccc(-c2nc3ccccc3c3cc4ccc(-c5cc(OC)cc(OC)c5)cn4c23)cc1
- Activity (HT-22): Toxic

SMILES: Clc1ccc(-c2nc3ccccc3c3cc4ccccn4c23)s1
- Activity (HT-22): Toxic

SMILES: Cc1cccn2c1cc1c3ccccc3nc(-c3cc4ccccc4[nH]3)c12
- Activity (HT-22): Toxic
- inhibition [1]: > 30%
- inhibition [2]: 40%

SMILES: COc1cccc(-c2nc3ccccc3c3cc4ccccn4c23)c1
- Activity (HT-22): Toxic

SMILES: COc1cc(OC)cc(-c2nc3ccccc3c3cc4c(C)cccn4c23)c1
- Activity (HT-22): Toxic

SMILES: Cc1ccc2cc3c4ccccc4nc(-c4cccc5ccccc45)c3n2c1
- Activity (HT-22): Toxic

SMILES: Clc1ccc(-c2nc3ccccc3c3cc4ccccn4c23)cc1
- Activity (HT-22): Toxic

SMILES: COc1cccc(-c2nc3ccccc3c3cc4c(C)cccn4c23)c1
- Activity (HT-22): Toxic

SMILES: CCOC(=O)c1c2c3ccccc3nc(-c3ccc(OC)c(OC)c3)c2n2ccccc12
- Activity (HT-22): Toxic

SMILES: COc1ccc(-c2nc3ccccc3c3cc4c(C)cccn4c23)cc1OC
- Activity (HT-22): Toxic
- inhibition [1]: > 30%
- inhibition [2]: 40%
- inhibition [3]: 20%

SMILES: COc1ccc(-c2nc3ccccc3c3cc4ccccn4c23)cc1
- Activity (HT-22): Toxic

SMILES: Cc1cccn2c1cc1c3ccccc3nc(-c3ccco3)c12
- Activity (HT-22): Toxic

SMILES: Cc1ccc(-c2nc3ccccc3c3cc4c(C)cccn4c23)cc1
- Activity (HT-22): Toxic

SMILES: Brc1ccc2cc3c4ccccc4nc(-c4ccco4)c3n2c1
- Activity (HT-22): Toxic
- inhibition [1]: > 30%

SMILES: c1ccc2c(-c3nc4ccccc4c4cc5ccccn5c34)cccc2c1
- Activity (HT-22): Toxic

SMILES: c1ccc2cc(-c3nc4ccccc4c4cc5ccccn5c34)ccc2c1
- Activity (HT-22): Toxic

SMILES: COc1ccc(-c2nc3ccccc3c3c(I)c4ccccn4c23)cc1
- Activity (HT-22): Toxic

SMILES: c1csc(-c2nc3ccccc3c3cc4ccccn4c23)c1
- Activity (HT-22): Toxic

SMILES: COC(=O)c1c2c3ccccc3nc(-c3ccc[nH]3)c2n2ccccc12
- Activity (HT-22): Toxic

SMILES: COc1cc(OC)cc(-c2nc3ccccc3c3cc4ccccn4c23)c1
- Activity (HT-22): Toxic

SMILES: Cc1cccn2c1cc1c3ccccc3nc(-c3cc4ccccc4o3)c12
- Activity (HT-22): Toxic
